Measured values taken from ChEMBL document CHEMBL3414514, “Synthesis and pharmacological evaluation of novel bisindole derivatives bearing oximes moiety: identification of novel proapoptotic agents” (Eur J Med Chem, 2015).

Tested on: not listed separately
Assay: Cytotoxicity against human SKOV3 cells after 2 days by MTT assay
Format: functional, cell-based
Details: SK-OV-3, 48 h
Summary of the method: (§1)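 Cells grown in medium with 10% heat-inactivated FBS at 37 C under 5% CO2. Compounds dissolved in medium with 1% DMSO; controls received 1% DMSO. After 2 days, MTT (10 mg/mL) added for 4 h, formazan dissolved in DMSO and absorbance read at 570/630 nm. Survival taken relative to negative control; IC50 by Bliss method (n = 5), at least three independent experiments.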
In the case of N#Cc1ccc2c(c1)/C(=N\O)C(c1c[nH]c3ccc(C#N)cc13)=N2, the IC50 is reported as 25.9 µM.
For O/N=C1/C(c2c[nH]c3ccccc23)=Nc2ccccc21, the IC50 was 15.9 µM.
Work on Cc1ccc(CO/N=C2/C(c3c[nH]c4ccc(F)cc34)=Nc3ccc(F)cc32)cc1 yielded an IC50 of 11.3 µM.
For Fc1ccc(CO/N=C2/C(c3c[nH]c4ccccc34)=Nc3ccccc32)c(Cl)c1, the IC50 was 37.6 µM.
Clc1cccc(CO/N=C2/C(c3c[nH]c4ccc(Br)cc34)=Nc3ccc(Br)cc32)c1 showed an IC50 of 14.1 µM.
For Fc1ccc2c(c1)/C(=N\OCc1ccccc1)C(c1c[nH]c3ccc(F)cc13)=N2, the IC50 was 12.3 µM.
For Fc1ccc(CO/N=C2/C(c3c[nH]c4ccccc34)=Nc3ccccc32)cc1, the IC50 was 29 µM.
Work on Cc1ccc2c(c1)/C(=N\O)C(c1c[nH]c3ccc(C)cc13)=N2 yielded an IC50 of 11.1 µM.

Tested on: HUVEC
Assay: Cytotoxicity against human HUVEC cells after 2 days by MTT assay
Format: cell-based
Details: 48 h
Summary of the method: as §1
In the case of N#Cc1ccc2c(c1)/C(=N\O)C(c1c[nH]c3ccc(C#N)cc13)=N2, the IC50 is reported as greater than 100 µM.
O/N=C1/C(c2c[nH]c3ccccc23)=Nc2ccccc21 showed an IC50 greater than 100 µM.
For Cc1ccc(CO/N=C2/C(c3c[nH]c4ccc(F)cc34)=Nc3ccc(F)cc32)cc1, the IC50 was greater than 100 µM.
For Fc1ccc(CO/N=C2/C(c3c[nH]c4ccccc34)=Nc3ccccc32)c(Cl)c1, the IC50 was greater than 100 µM.
In the case of Clc1cccc(CO/N=C2/C(c3c[nH]c4ccc(Br)cc34)=Nc3ccc(Br)cc32)c1, the IC50 is reported as greater than 100 µM.
For Fc1ccc2c(c1)/C(=N\OCc1ccccc1)C(c1c[nH]c3ccc(F)cc13)=N2, the IC50 was greater than 100 µM.
In the case of Fc1ccc(CO/N=C2/C(c3c[nH]c4ccccc34)=Nc3ccccc32)cc1, the IC50 is reported as greater than 100 µM.
For Cc1ccc2c(c1)/C(=N\O)C(c1c[nH]c3ccc(C)cc13)=N2, the IC50 was greater than 100 µM.

Tested on: HepG2
Assay: Cytotoxicity against human HepG2 cells after 2 days by MTT assay
Format: functional, cell-based
Details: HepG2, 48 h
Summary of the method: as §1
With N#Cc1ccc2c(c1)/C(=N\O)C(c1c[nH]c3ccc(C#N)cc13)=N2 the IC50 was 30.1 µM.
With O/N=C1/C(c2c[nH]c3ccccc23)=Nc2ccccc21 the IC50 was 20.4 µM.
For Cc1ccc(CO/N=C2/C(c3c[nH]c4ccc(F)cc34)=Nc3ccc(F)cc32)cc1, the IC50 was 19.6 µM.
Fc1ccc(CO/N=C2/C(c3c[nH]c4ccccc34)=Nc3ccccc32)c(Cl)c1 gave an IC50 of 25.4 µM.
For Clc1cccc(CO/N=C2/C(c3c[nH]c4ccc(Br)cc34)=Nc3ccc(Br)cc32)c1, the IC50 was 13.3 µM.
Compound Fc1ccc2c(c1)/C(=N\OCc1ccccc1)C(c1c[nH]c3ccc(F)cc13)=N2 has an IC50 of 17.3 µM.
Fc1ccc(CO/N=C2/C(c3c[nH]c4ccccc34)=Nc3ccccc32)cc1 gave an IC50 of 35.5 µM.
Cc1ccc2c(c1)/C(=N\O)C(c1c[nH]c3ccc(C)cc13)=N2 showed an IC50 of 10.7 µM.

Tested on: not listed separately
Assay: Cytotoxicity against human T24 cells after 2 days by MTT assay
Format: functional, cell-based
Details: T-24, 48 h
Summary of the method: as §1
With N#Cc1ccc2c(c1)/C(=N\O)C(c1c[nH]c3ccc(C#N)cc13)=N2 the IC50 was 28.4 µM.
In the case of O/N=C1/C(c2c[nH]c3ccccc23)=Nc2ccccc21, the IC50 is reported as 27.4 µM.
Compound Cc1ccc(CO/N=C2/C(c3c[nH]c4ccc(F)cc34)=Nc3ccc(F)cc32)cc1 has an IC50 of 20 µM.
Compound Fc1ccc(CO/N=C2/C(c3c[nH]c4ccccc34)=Nc3ccccc32)c(Cl)c1 has an IC50 of 20 µM.
With Clc1cccc(CO/N=C2/C(c3c[nH]c4ccc(Br)cc34)=Nc3ccc(Br)cc32)c1 the IC50 was 9.34 µM.
Compound Fc1ccc2c(c1)/C(=N\OCc1ccccc1)C(c1c[nH]c3ccc(F)cc13)=N2 has an IC50 of 12.5 µM.
Work on Fc1ccc(CO/N=C2/C(c3c[nH]c4ccccc34)=Nc3ccccc32)cc1 yielded an IC50 of 23.1 µM.
Work on Cc1ccc2c(c1)/C(=N\O)C(c1c[nH]c3ccc(C)cc13)=N2 yielded an IC50 of 8.78 µM.

Tested on: NCI-H460
Assay: Cytotoxicity against human NCI-H460 cells after 2 days by MTT assay
Format: functional, cell-based
Details: NCI-H460, 48 h
Summary of the method: as §1
With N#Cc1ccc2c(c1)/C(=N\O)C(c1c[nH]c3ccc(C#N)cc13)=N2 the IC50 was 14.3 µM.
For O/N=C1/C(c2c[nH]c3ccccc23)=Nc2ccccc21, the IC50 was 22.5 µM.
Cc1ccc(CO/N=C2/C(c3c[nH]c4ccc(F)cc34)=Nc3ccc(F)cc32)cc1 showed an IC50 of 12 µM.
Fc1ccc(CO/N=C2/C(c3c[nH]c4ccccc34)=Nc3ccccc32)c(Cl)c1 gave an IC50 of 21.9 µM.
Compound Clc1cccc(CO/N=C2/C(c3c[nH]c4ccc(Br)cc34)=Nc3ccc(Br)cc32)c1 has an IC50 of 14.6 µM.
With Fc1ccc2c(c1)/C(=N\OCc1ccccc1)C(c1c[nH]c3ccc(F)cc13)=N2 the IC50 was 12 µM.
Fc1ccc(CO/N=C2/C(c3c[nH]c4ccccc34)=Nc3ccccc32)cc1 gave an IC50 of 20.7 µM.
For Cc1ccc2c(c1)/C(=N\O)C(c1c[nH]c3ccc(C)cc13)=N2, the IC50 was 18.3 µM.

Tested on: not listed separately
Assay: Cytotoxicity against human SPCA2 cells after 2 days by MTT assay
Format: functional, cell-based
Details: SPCA2, 48 h
Summary of the method: as §1
For N#Cc1ccc2c(c1)/C(=N\O)C(c1c[nH]c3ccc(C#N)cc13)=N2, the IC50 was 19.2 µM.
Compound O/N=C1/C(c2c[nH]c3ccccc23)=Nc2ccccc21 has an IC50 of 20.4 µM.
Work on Cc1ccc(CO/N=C2/C(c3c[nH]c4ccc(F)cc34)=Nc3ccc(F)cc32)cc1 yielded an IC50 of 11 µM.
Fc1ccc(CO/N=C2/C(c3c[nH]c4ccccc34)=Nc3ccccc32)c(Cl)c1 gave an IC50 of 19.5 µM.
With Clc1cccc(CO/N=C2/C(c3c[nH]c4ccc(Br)cc34)=Nc3ccc(Br)cc32)c1 the IC50 was 13.5 µM.
With Fc1ccc2c(c1)/C(=N\OCc1ccccc1)C(c1c[nH]c3ccc(F)cc13)=N2 the IC50 was 13.3 µM.
Fc1ccc(CO/N=C2/C(c3c[nH]c4ccccc34)=Nc3ccccc32)cc1 gave an IC50 of 25.9 µM.
Cc1ccc2c(c1)/C(=N\O)C(c1c[nH]c3ccc(C)cc13)=N2 showed an IC50 of 19.6 µM.

Tested on: A549
Assay: Cytotoxicity against human A549 cells after 2 days by MTT assay
Format: functional, cell-based
Details: A549, 48 h
Summary of the method: as §1
With N#Cc1ccc2c(c1)/C(=N\O)C(c1c[nH]c3ccc(C#N)cc13)=N2 the IC50 was 14.9 µM.
With O/N=C1/C(c2c[nH]c3ccccc23)=Nc2ccccc21 the IC50 was 21.8 µM.
Cc1ccc(CO/N=C2/C(c3c[nH]c4ccc(F)cc34)=Nc3ccc(F)cc32)cc1 gave an IC50 of 13.6 µM.
Work on Fc1ccc(CO/N=C2/C(c3c[nH]c4ccccc34)=Nc3ccccc32)c(Cl)c1 yielded an IC50 of 21.4 µM.
Work on Clc1cccc(CO/N=C2/C(c3c[nH]c4ccc(Br)cc34)=Nc3ccc(Br)cc32)c1 yielded an IC50 of 12.9 µM.
In the case of Fc1ccc2c(c1)/C(=N\OCc1ccccc1)C(c1c[nH]c3ccc(F)cc13)=N2, the IC50 is reported as 10.5 µM.
Work on Fc1ccc(CO/N=C2/C(c3c[nH]c4ccccc34)=Nc3ccccc32)cc1 yielded an IC50 of 27 µM.
Cc1ccc2c(c1)/C(=N\O)C(c1c[nH]c3ccc(C)cc13)=N2 gave an IC50 of 11.2 µM.

Tested on: MGC-803
Assay: Cytotoxicity against human MGC803 cells after 2 days by MTT assay
Format: functional, cell-based
Details: MGC-803, 48 h
Summary of the method: as §1
N#Cc1ccc2c(c1)/C(=N\O)C(c1c[nH]c3ccc(C#N)cc13)=N2 gave an IC50 of 18.4 µM.
In the case of O/N=C1/C(c2c[nH]c3ccccc23)=Nc2ccccc21, the IC50 is reported as 20.6 µM.
Work on Cc1ccc(CO/N=C2/C(c3c[nH]c4ccc(F)cc34)=Nc3ccc(F)cc32)cc1 yielded an IC50 of 20.8 µM.
Work on Fc1ccc(CO/N=C2/C(c3c[nH]c4ccccc34)=Nc3ccccc32)c(Cl)c1 yielded an IC50 of 18.5 µM.
Clc1cccc(CO/N=C2/C(c3c[nH]c4ccc(Br)cc34)=Nc3ccc(Br)cc32)c1 gave an IC50 of 7.6 µM.
With Fc1ccc2c(c1)/C(=N\OCc1ccccc1)C(c1c[nH]c3ccc(F)cc13)=N2 the IC50 was 21.3 µM.
For Fc1ccc(CO/N=C2/C(c3c[nH]c4ccccc34)=Nc3ccccc32)cc1, the IC50 was 33 µM.
In the case of Cc1ccc2c(c1)/C(=N\O)C(c1c[nH]c3ccc(C)cc13)=N2, the IC50 is reported as 9.47 µM.
